ChEMBL document CHEMBL1140069, “In vitro antifungal activity of polyfunctionalized 2-(hetero)arylquinolines prepared through imino Diels-Alder reactions” (2008)

Columns and labels:
Format in all cases: functional
Candida albicans [1] = assay: Antimicrobial activity against Candida albicans C126 isolate at 6.25 ug/ml after 24 hrs
How it was run: (§1)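 Growth-inhibition microplate test. Strains are grown on Sabouraud-chloramphenicol agar for 48 h at 30 °C, and inoculum is added to RPMI-1640 containing compound at a final 100–6.25, with DMSO ≤2%. Each strain has a growth control (same DMSO, no compound) and a sterility control.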

Candida tropicalis [2] = assay: Antimicrobial activity against Candida tropicalis C131 isolate at 12.5 ug/ml after 24 hrs
How it was run: (§2)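 Percent growth inhibition in 96-well microplates. Compound stocks in DMSO (≤2%) were diluted in RPMI-1640 to final 100–6.25 µg/mL, and 100 µL inoculum was added (final 200 µL). Controls were a growth well (inoculum with matching DMSO, no compound) and a sterility well (no inoculum). Inhibition was calculated against growth and sterility wells.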

Candida albicans [3] = assay: Antimicrobial activity against Candida albicans C127 isolate at 6.25 ug/ml after 24 hrs; details: C127, 24 h; how it was run: as §1
Candida albicans [4] = assay: Antimicrobial activity against Candida albicans C128 isolate at 100 ug/ml after 24 hrs; how it was run: as §1
Candida albicans [5] = assay: Antimicrobial activity against Candida albicans C126 isolate at 12.5 ug/ml after 24 hrs; how it was run: as §1
Candida albicans [6] = assay: Antimicrobial activity against Candida albicans C130 isolate at 25 ug/ml after 24 hrs; how it was run: as §1
Candida tropicalis [7] = assay: Antimicrobial activity against Candida tropicalis C131 isolate at 100 ug/ml after 24 hrs; how it was run: as §2
Pichia kudriavzevii [8] = assay: Antimicrobial activity against Candida krusei C117 isolate at 12.5 ug/ml after 24 hrs; how it was run: as §2
Candida tropicalis [9] = assay: Antimicrobial activity against Candida tropicalis C131 isolate at 25 ug/ml after 24 hrs; how it was run: as §2
Candida tropicalis [10] = assay: Antimicrobial activity against Candida tropicalis C131 isolate at 50 ug/ml after 24 hrs; how it was run: as §2
Candida albicans [11] = assay: Antimicrobial activity against Candida albicans C127 isolate at 100 ug/ml after 24 hrs; details: C127, 24 h; how it was run: as §1
Candida albicans [12] = assay: Antimicrobial activity against Candida albicans C129 isolate at 50 ug/ml after 24 hrs; how it was run: as §1
Candida parapsilosis = assay: Antimicrobial activity against Candida parapsilosis C124 isolate at 50 ug/ml after 24 hrs; details: Lodderomyces parapsilosis; how it was run: as §2
Candida albicans [13] = assay: Antimicrobial activity against Candida albicans C128 isolate at 12.5 ug/ml after 24 hrs; how it was run: as §1
Pichia kudriavzevii [14] = assay: Antimicrobial activity against Candida krusei C117 isolate at 6.25 ug/ml after 24 hrs; how it was run: as §2
Pichia kudriavzevii [15] = assay: Antimicrobial activity against Candida krusei C117 isolate at 50 ug/ml after 24 hrs; how it was run: as §2
Pichia kudriavzevii [16] = assay: Antimicrobial activity against Candida krusei C117 isolate at 25 ug/ml after 24 hrs; how it was run: as §2
Candida albicans [17] = assay: Antimicrobial activity against Candida albicans C126 isolate at 25 ug/ml after 24 hrs; how it was run: as §1
Candida albicans [18] = assay: Antimicrobial activity against Candida albicans C129 isolate at 12.5 ug/ml after 24 hrs; how it was run: as §1
Candida albicans [19] = assay: Antimicrobial activity against Candida albicans C129 isolate at 100 ug/ml after 24 hrs; how it was run: as §1
Nakaseomyces glabratus [20] = assay: Antimicrobial activity against Candida glabrata C115 isolate at 25 ug/ml after 24 hrs; how it was run: as §2
Nakaseomyces glabratus [21] = assay: Antimicrobial activity against Candida glabrata C115 isolate at 12.5 ug/ml after 24 hrs; how it was run: as §1
Candida albicans [22] = assay: Antimicrobial activity against Candida albicans C130 isolate at 12.5 ug/ml after 24 hrs; how it was run: as §1
Candida albicans [23] = assay: Antimicrobial activity against Candida albicans C127 isolate at 25 ug/ml after 24 hrs; details: C127, 24 h; how it was run: as §1
Candida tropicalis [24] = assay: Antimicrobial activity against Candida tropicalis C131 isolate at 6.25 ug/ml after 24 hrs; how it was run: as §2
Candida albicans [25] = assay: Antimicrobial activity against Candida albicans C130 isolate at 100 ug/ml after 24 hrs; how it was run: as §1
Candida albicans [26] = assay: Antimicrobial activity against Candida albicans C128 isolate at 50 ug/ml after 24 hrs; how it was run: as §1

SMILES	inhibition at 6.25 µg/mL (Candida albicans [1]) [%]	inhibition at 12.5 µg/mL (Candida tropicalis [2]) [%]	inhibition at 6.25 µg/mL (Candida albicans [3]) [%]	inhibition at 100 µg/mL (Candida albicans [4]) [%]	inhibition at 12.5 µg/mL (Candida albicans [5]) [%]	inhibition at 25 µg/mL (Candida albicans [6]) [%]	inhibition at 100 µg/mL (Candida tropicalis [7]) [%]	inhibition at 12.5 µg/mL (Pichia kudriavzevii [8]) [%]	inhibition at 25 µg/mL (Candida tropicalis [9]) [%]	inhibition at 50 µg/mL (Candida tropicalis [10]) [%]	inhibition at 100 µg/mL (Candida albicans [11]) [%]	inhibition at 50 µg/mL (Candida albicans [12]) [%]	inhibition at 50 µg/mL (Candida parapsilosis) [%]	inhibition at 12.5 µg/mL (Candida albicans [13]) [%]	inhibition at 6.25 µg/mL (Pichia kudriavzevii [14]) [%]	inhibition at 50 µg/mL (Pichia kudriavzevii [15]) [%]	inhibition at 25 µg/mL (Pichia kudriavzevii [16]) [%]	inhibition at 25 µg/mL (Candida albicans [17]) [%]	inhibition at 12.5 µg/mL (Candida albicans [18]) [%]	inhibition at 100 µg/mL (Candida albicans [19]) [%]	other results
c1ccc2nc(-c3ccncc3)ccc2c1	0	54	0	88	0	48	100	0	60	75	80	82	5	0	0	3	0	0	3	85	inhibition at 25 µg/mL (Nakaseomyces glabratus [20]): 4%; inhibition at 12.5 µg/mL (Nakaseomyces glabratus [21]): 1%; inhibition at 12.5 µg/mL (Candida albicans [22]): 2%; inhibition at 25 µg/mL (Candida albicans [23]): 0%; inhibition at 6.25 µg/mL (Candida tropicalis [24]): 22%; inhibition at 100 µg/mL (Candida albicans [25]): 84%; inhibition at 50 µg/mL (Candida albicans [26]): 15%
Cc1cc(-c2ccncc2)nc2ccccc12	0	54	0	88	0	48	100	0	60	75	80	82	5	0	0	3	0	0	3	85	inhibition at 25 µg/mL (Nakaseomyces glabratus [20]): 4%; inhibition at 12.5 µg/mL (Nakaseomyces glabratus [21]): 1%; inhibition at 12.5 µg/mL (Candida albicans [22]): 2%; inhibition at 25 µg/mL (Candida albicans [23]): 0%; inhibition at 6.25 µg/mL (Candida tropicalis [24]): 22%; inhibition at 100 µg/mL (Candida albicans [25]): 84%; inhibition at 50 µg/mL (Candida albicans [26]): 15%
